pEC50, pIC50: −log10 of the molar value. Where a SMILES comes first, the peptide text is derived from it. [ ]: non-standard residue; d: D form. 2Nal = N[C@@H](Cc1ccc2ccccc2c1)C(=O)O; Pip = O=C(O)[C@@H]1CCCCN1; dPip = O=C(O)[C@H]1CCCCN1; βAla = NCCC(=O)O
Key:
[1] = target: C-X-C chemokine receptor type 4 (Homo sapiens, UniProt P61073); assay: Inhibition of [125I]SDF-1alpha binding to CXCR4 (unknown origin) expressed in HEK293 cell membranes incubated for 1 hr by radioligand displacement assay
[2] = target: T1, Atypical chemokine receptor 3 (Homo sapiens, UniProt P25106); assay: Inhibition of [125I]SDF-1alpha binding to CXCR7 (unknown origin) expressed in CHO cell membranes incubated for 1 hr by radioligand displacement assay
Summary of the method: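 Scintillation proximity binding: receptor membranes (10−20 µg/well) on WGA beads (0.25 mg/well) incubated with peptide and [125I]-SDF-1α (0.20 nM for CXCR4, 0.25 nM for CXCR7). Room temperature, 1 h. Bound radioactivity counted 1 min/well. IC50 taken from inhibition of tracer binding.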

[3] = target: Atypical chemokine receptor 3 (Homo sapiens, UniProt P25106, S198R); assay: Agonist activity at CXCR7 S198R mutant (unknown origin) expressed in HEK293E cells co-transfected with receptor-eYFP construct and beta-arrestin2-Rluc assessed as induction of receptor-mediated beta-arrestin recruitment by BRET assay; format: cell-based
Summary of the method: (§1)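 Transient co-transfection of HEK293E cells with 1 µg receptor-eYFP plus 0.05 µg β-arrestin2-Rluc, made up to 2 µg/well with empty vector. Cells cultured overnight, seeded on poly(D-lysine) plates and grown 24 h more. Ligand added in BRET buffer (PBS, 0.5 mM MgCl2, 0.01% BSA), 5 min at 37 °C, then coelenterazine h 5 µM final. Read 30 min after ligand addition. Net BRET = YFP (510–550 nm)/Rluc (460–500 nm) minus Rluc-only background.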

[4] = target: Atypical chemokine receptor 3 (Homo sapiens, UniProt P25106, D275N); assay: Agonist activity at CXCR7 D275N mutant (unknown origin) expressed in HEK293E cells co-transfected with receptor-eYFP construct and beta-arrestin2-Rluc assessed as induction of receptor-mediated beta-arrestin recruitment by BRET assay; format: cell-based; summary of the method: as §1
[5] = target: Atypical chemokine receptor 3 (Homo sapiens, UniProt P25106, D179N); assay: Agonist activity at CXCR7 D179N mutant (unknown origin) expressed in HEK293E cells co-transfected with receptor-eYFP construct and beta-arrestin2-Rluc assessed as induction of receptor-mediated beta-arrestin recruitment by BRET assay; format: cell-based; conditions: for pEC50: read-out: EC50; summary of the method: as §1
[6] = target: T1, Atypical chemokine receptor 3; assay: Agonist activity at wild type CXCR7 (unknown origin) expressed in HEK293E cells co-transfected with receptor-eYFP construct and beta-arrestin2-Rluc assessed as induction of receptor-mediated beta-arrestin recruitment by BRET assay; format: cell-based; conditions: for pEC50: read-out: EC50; for EC50: read-out: pEC50 (converted); summary of the method: as §1
[7] = target: T1, Atypical chemokine receptor 3; assay: Agonist activity at CXCR7 (unknown origin) expressed in HEK293E cells co-transfected with receptor-eYFP construct and beta-arrestin2-Rluc assessed as induction of receptor-mediated beta-arrestin recruitment by BRET assay; format: cell-based; conditions: for pEC50: read-out: EC50; for EC50: read-out: pEC50 (converted); summary of the method: as §1

C-X-C chemokine receptor type 4, sequence (P61073 whole entry): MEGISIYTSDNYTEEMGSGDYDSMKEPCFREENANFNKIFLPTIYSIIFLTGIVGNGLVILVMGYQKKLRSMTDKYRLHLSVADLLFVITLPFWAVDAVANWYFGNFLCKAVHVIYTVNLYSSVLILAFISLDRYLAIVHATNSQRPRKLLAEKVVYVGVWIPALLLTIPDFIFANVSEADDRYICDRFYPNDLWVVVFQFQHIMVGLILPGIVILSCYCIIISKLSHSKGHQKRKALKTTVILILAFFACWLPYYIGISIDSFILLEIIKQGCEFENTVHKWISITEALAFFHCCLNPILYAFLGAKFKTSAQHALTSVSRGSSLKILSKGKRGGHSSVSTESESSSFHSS
Atypical chemokine receptor 3 (Homo sapiens, UniProt P25106, D179N), sequence (P25106 whole entry D179N): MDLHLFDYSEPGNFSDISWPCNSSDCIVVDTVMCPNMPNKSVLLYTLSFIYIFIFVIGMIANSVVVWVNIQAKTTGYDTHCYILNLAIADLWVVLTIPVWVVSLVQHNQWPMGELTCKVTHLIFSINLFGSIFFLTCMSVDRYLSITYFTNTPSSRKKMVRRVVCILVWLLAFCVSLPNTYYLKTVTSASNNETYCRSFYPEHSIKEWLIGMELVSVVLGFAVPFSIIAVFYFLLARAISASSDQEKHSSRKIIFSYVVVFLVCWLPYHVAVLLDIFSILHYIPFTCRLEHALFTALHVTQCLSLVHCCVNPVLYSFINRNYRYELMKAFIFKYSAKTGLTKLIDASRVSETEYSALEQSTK
T1 sequence (P25106 whole entry): as the sequence (P25106 whole entry D179N) above, with N179D counted along it
Atypical chemokine receptor 3 (Homo sapiens, UniProt P25106, D275N), sequence (P25106 whole entry D275N): as the sequence (P25106 whole entry D179N) above, with N179D, D275N counted along it
Atypical chemokine receptor 3 (Homo sapiens, UniProt P25106, S198R), sequence (P25106 whole entry S198R): as the sequence (P25106 whole entry D179N) above, with N179D, S198R counted along it

Structure (SMILES) | pIC50 [1] | pIC50 [2] | other results
CN1C(=O)[C@@H](Cc2ccc(O)cc2)NC(=O)[C@@H]2CCCN2C(=O)[C@H](Cc2ccc3ccccc3c2)NC(=O)[C@H](CCCNC(=N)N)NC(=O)[C@H]1CCCNC(=N)N | < 4.52 | 4.89 | –
N=C(N)NCCC[C@@H]1NC(=O)[C@H](CCCNC(=N)N)NC(=O)[C@@H](Cc2ccc(O)cc2)NC(=O)CCNC(=O)[C@H](Cc2ccc3ccccc3c2)NC1=O (cyclo([2Nal][βAla][dY]RR)) | 5.22 | < 4.52 | –
CN1C(=O)[C@@H]2CCCN2C(=O)[C@H](Cc2ccc3ccccc3c2)NC(=O)[C@H](CCCNC(=N)N)NC(=O)[C@H](CCCNC(=N)N)NC(=O)[C@@H]1Cc1ccc(O)cc1 | < 4.52 | 4.64 | –
CN1C(=O)[C@H](CCCNC(=N)N)NC(=O)[C@@H](Cc2ccc(O)cc2)NC(=O)[C@@H]2CCCN2C(=O)[C@H](Cc2ccc3ccccc3c2)NC(=O)[C@@H]1CCCNC(=N)N | < 4.52 | 6.10 | pEC50 [3]: 6.44; pEC50 [4]: 6.19; pEC50 [5]: 5.70; pEC50 [6]: 6.62; EC50 [6]: 0.158 µM; pEC50 [7]: 7.02
C[C@H]1NC(=O)[C@H](Cc2ccc3ccccc3c2)NC(=O)[C@H](CCCNC(=N)N)NC(=O)[C@H](CCCNC(=N)N)NC(=O)[C@@H](Cc2ccc(O)cc2)NC1=O (cyclo([dY]RR[2Nal][dA])) | 5.66 | < 4.52 | –
N=C(N)NCCC[C@@H]1NC(=O)[C@H](CCCNC(=N)N)NC(=O)[C@@H](Cc2ccc(O)cc2)NC(=O)[C@H]2CCCCN2C(=O)[C@H](Cc2ccc3ccccc3c2)NC1=O (cyclo([2Nal][dPip][dY]RR)) | < 4.52 | < 4.52 | –
C[C@@H]1NC(=O)[C@@H](Cc2ccc(O)cc2)NC(=O)[C@@H]2CCCN2C(=O)[C@H](Cc2ccc3ccccc3c2)NC(=O)[C@H](CCCNC(=N)N)N(C)C1=O | < 4.52 | 4.80 | –
N=C(N)NCCC[C@@H]1NC(=O)[C@H](CCCNC(=N)N)NC(=O)[C@@H](Cc2ccc(O)cc2)NC(=O)CNC(=O)[C@H](Cc2ccc3ccccc3c2)NC1=O | – | < 4.52 | pEC50 [7]: 5.62; EC50 [7]: 2 µM
C[C@@H]1C(=O)N[C@H](Cc2ccc(O)cc2)C(=O)N[C@@H](CCCNC(=N)N)C(=O)N[C@@H](CCCNC(=N)N)C(=O)N[C@@H](Cc2ccc3ccccc3c2)C(=O)N1C | 5.34 | < 4.52 | –
C[C@H]1NC(=O)[C@@H]2CCCN2C(=O)[C@H](Cc2ccc3ccccc3c2)NC(=O)[C@H](CCCNC(=N)N)N(C)C(=O)[C@H](CCCNC(=N)N)NC1=O | < 4.52 | < 4.52 | –
C[C@@H]1NC(=O)[C@H](Cc2ccc3ccccc3c2)NC(=O)[C@H](CCCNC(=N)N)NC(=O)[C@H](CCCNC(=N)N)NC(=O)[C@@H](Cc2ccc(O)cc2)NC1=O (cyclo([2Nal]A[dY]RR)) | 4.64 | 4.74 | –
CN1C(=O)[C@@H]2CCCN2C(=O)[C@H](Cc2ccc3ccccc3c2)NC(=O)[C@H](CCCNC(=N)N)NC(=O)[C@H](CCCNC(=N)N)NC(=O)[C@H]1Cc1ccc(O)cc1 | < 4.52 | 4.74 | –
N=C(N)NCCC[C@@H]1NC(=O)[C@H](CCCNC(=N)N)NC(=O)[C@@H](Cc2ccc(O)cc2)NC(=O)[C@@H]2CCCN2C(=O)[C@H](Cc2ccc3ccccc3c2)NC1=O | < 4.52 | 5.82 | pEC50 [3]: 6.44; pEC50 [4]: 5.82; pEC50 [5]: 5.46; EC50 ([5]; read-out: pEC50 (converted)): 3.98 µM; pEC50 [6]: 6.72; EC50 [6]: 0.126 µM; pEC50 [7]: 7.13
N=C(N)NCCC[C@@H]1NC(=O)[C@H](CCCNC(=N)N)NC(=O)[C@@H](Cc2ccc(O)cc2)NC(=O)[C@@H]2CCCCN2C(=O)[C@H](Cc2ccc3ccccc3c2)NC1=O (cyclo([2Nal][Pip][dY]RR)) | < 4.52 | 4.89 | –
CN1C(=O)[C@H](CCCNC(=N)N)NC(=O)[C@@H](Cc2ccc(O)cc2)NC(=O)[C@@H]2CCCN2C(=O)[C@H](Cc2ccc3ccccc3c2)NC(=O)[C@H]1CCCNC(=N)N | < 4.52 | 5.34 | –
C[C@H]1C(=O)N[C@@H](Cc2ccc3ccccc3c2)C(=O)N2CCC[C@H]2C(=O)N[C@H](Cc2ccc(O)cc2)C(=O)N[C@@H](CCCNC(=N)N)C(=O)N1C | < 4.52 | 4.96 | –
N=C(N)NCCC[C@@H]1NC(=O)[C@@H](CCCNC(=N)N)NC(=O)[C@@H](Cc2ccc(O)cc2)NC(=O)[C@@H]2CCCN2C(=O)[C@H](Cc2ccc3ccccc3c2)NC1=O | < 4.52 | 5.34 | –
N=C(N)NCCC[C@@H]1NC(=O)[C@H](Cc2ccc(O)cc2)NC(=O)[C@@H]2CCCN2C(=O)[C@H](Cc2ccc3ccccc3c2)NC(=O)[C@H](CCCNC(=N)N)NC1=O | < 4.52 | < 4.52 | –
CC[C@H](C)[C@@H]1NC(=O)[C@H]([C@@H](C)O)NC(=O)[C@H]2CCCN2C(=O)[C@H](Cc2ccc3ccccc3c2)NC(=O)[C@H](CCCNC(=N)N)NC(=O)[C@@H](CCCNC(=N)N)NC1=O (cyclo([2Nal][dP]TI[dR]R)) | – | 5.77 | pEC50 [7]: 7.44; EC50 [7]: 0.0316 µM
N=C(N)NCCC[C@@H]1NC(=O)[C@H](CCCNC(=N)N)NC(=O)[C@@H](Cc2ccc(O)cc2)NC(=O)[C@@H]2CCCN2C(=O)[C@@H](Cc2ccc3ccccc3c2)NC1=O | < 4.52 | < 4.52 | –
C[C@H]1C(=O)N[C@H](Cc2ccc(O)cc2)C(=O)N[C@@H](CCCNC(=N)N)C(=O)N[C@@H](CCCNC(=N)N)C(=O)N[C@@H](Cc2ccc3ccccc3c2)C(=O)N1C | < 4.52 | 4.82 | –
CN1C(=O)[C@@H](Cc2ccc(O)cc2)NC(=O)[C@@H]2CCCN2C(=O)[C@H](Cc2ccc3ccccc3c2)NC(=O)[C@H](CCCNC(=N)N)NC(=O)[C@@H]1CCCNC(=N)N | < 4.52 | 5.62 | –
CN1C(=O)[C@H](CCCNC(=N)N)NC(=O)[C@H](CCCNC(=N)N)NC(=O)[C@@H](Cc2ccc(O)cc2)NC(=O)[C@@H]2CCCN2C(=O)[C@H]1Cc1ccc2ccccc2c1 | < 4.52 | < 4.52 | –
N=C(N)NCCC[C@@H]1NC(=O)[C@H](CCCNC(=N)N)NC(=O)[C@@H](Cc2ccc(O)cc2)NC(=O)[C@H]2CCCN2C(=O)[C@H](Cc2ccc3ccccc3c2)NC1=O | < 4.52 | < 4.52 | –
C[C@@H]1NC(=O)[C@H](CCCNC(=N)N)N(C)C(=O)[C@H](CCCNC(=N)N)NC(=O)[C@@H](Cc2ccc(O)cc2)NC(=O)[C@@H]2CCCN2C1=O | < 4.52 | < 4.52 | –
CN1C(=O)[C@H](CCCNC(=N)N)NC(=O)[C@H](CCCNC(=N)N)NC(=O)[C@@H](Cc2ccc(O)cc2)NC(=O)[C@@H]2CCCN2C(=O)[C@@H]1Cc1ccc2ccccc2c1 | < 4.52 | 5.47 | –
N=C(N)NCCC[C@@H]1NC(=O)[C@@H](Cc2ccc(O)cc2)NC(=O)[C@@H]2CCCN2C(=O)[C@H](Cc2ccc3ccccc3c2)NC(=O)[C@@H](CCCNC(=N)N)NC1=O | < 4.52 | < 4.52 | –

From ChEMBL document CHEMBL3580653, “Development of novel CXC chemokine receptor 7 (CXCR7) ligands: selectivity switch from CXCR4 antagonists with a cyclic pentapeptide scaffold” (J Med Chem, 2015)
